Measurements collected from several papers.
Protocols differ between the studies behind these lines.
Observed: enzyme activity
Action: inhibitor
Rps6ka1: Ribosomal protein S6 kinase alpha-1 (Rps6ka1, Rattus norvegicus, UniProt Q63531)
HIPK4: Homeodomain-interacting protein kinase 4 (HIPK4, Homo sapiens, UniProt Q8NE63)
TcPGFS: TcPGFS (Trypanosoma cruzi, UniProt Q8I6L9)

Structure (SMILES)	target	technique	tested at	time	remaining activity
Cc1cnc(NC2CCOCC2)nc1-n1cnc(C(=O)NC(CN)c2cc(F)cc(Cl)c2)c1 (stereo not shown)	Rps6ka1	radiometric	1 µM		53%
Cc1ccc(C(=O)Nc2ccc(CN3CCN(C)CC3)c(C(F)(F)F)c2)cc1C#Cc1cnc2cccnn12	Uncharacterized serine/threonine-protein kinase SBK3 (SBK3, Homo sapiens, UniProt P0C264)		23.5 nM		89%
O=C(O)c1ccc2c(c1)nc(Nc1ccccc1)c1ncncc12	HIPK4	radiometric	1 µM		103%
CC[C@H](C)[C@H](NC(=O)[C@H](CCC(N)=O)NC(=O)[C@H](CC(C)C)NC(=O)[C@H](CCSC)NC(=O)[C@H](CCCCN)NC(=O)[C@H](CO)NC(=O)[C@H](CO)NC(=O)[C@H](CCSC)NC(=O)[C@H](CC(C)C)NC(=O)[C@H](CC(N)=O)NC(=O)[C@@H](NC(=O)[C@@H](NC(=O)[C@H](CO)NC(=O)[C@H](CC(C)C)NC(=O)[C@H](CS)NC(=O)[C@H](CCCNC(=N)N)NC(=O)[C@H](CC(=O)O)NC(=O)[C@H](Cc1c[nH]c2ccccc12)NC(=O)[C@H](Cc1ccccc1)NC(=O)[C@H](C)NC(=O)[C@H](CCC(=O)O)NC(=O)[C@@H](N)CCCCN)C(C)C)[C@@H](C)CC)C(=O)N[C@@H](CC(N)=O)C(=O)N[C@@H](C)C(=O)O	Cyclin-dependent kinase 5, with p25 (CDK5, Homo sapiens, UniProt Q00535)	radiometric	50 µM	20 min	80%
COc1cc(Cl)c(C(=O)N[C@@H](CN[C@H]2CC[C@@H](N)CC2)Cc2ccc(C#N)cc2)cc1-c1ccc(CN[C@H](C)c2ccc(C)cc2)o1	Cyclin-dependent kinase-like 2 (CDKL2, Homo sapiens, UniProt Q92772)		1 µM		93%
CC1=CC(=O)c2ccccc2C1=O	TcPGFS		200 µM		68%
COc1cccc(CCNc2nc3cc(C(=O)O)ccc3c3cncnc23)c1	HIPK4	radiometric	1 µM		135%
CC1CS(=O)(=O)CCN1/N=C/c1ccc([N+](=O)[O-])o1 (stereo not shown)	TcPGFS		200 µM		6%
O=C(O)c1ccc2c(c1)nc(NCCc1cccc(Cl)c1)c1ncncc12	HIPK4	radiometric	1 µM		53%
CCCOc1ccc(OC)c(F)c1C(=O)c1ccc(C(=O)N[C@@H]2CNC[C@H]2NC(=O)c2ccc3[nH]ncc3c2)cc1	Rps6ka1		0.5 µM		77%
